PglD DTNB – inhibitors of Campylobacter jejuni PglD acetyltransferase | purified PglD enzyme, DTNB colorimetric CoA detection | inhibition, % at 12.5 µM | hit rate 0.098% among 360,000 | AID 602405; in the data active = inhibition above about 16%, passing the limit was not always enough; inconclusive = no clear call, values can overlap the other calls
Cneo AK release – causes C. neoformans cell lysis | hit rate 0.2% among 360,000 | adenylate kinase release luminescence, 4 h; normalised: neutral wells 0, clomiphene wells 100 | lysis activity, % at 15 µM;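 active = mean lysis activity across replicates of at least 80%, whatever share of replicates individually reach that level; inactive = mean lysis activity below 80%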
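Assay system: C. neoformans cells. Amount: yeast cell density of 5 × 10^6 cells/mL. Technique: AK luminescence. Buffer or medium: YPD. Times: static 4 h at 37 °C with compound, 1 h detection. Dosing: single-point compound dose. Read-out: lysis from increased AK signal.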
rRNA inh HTS – inhibitors of bacterial rRNA selective over humanized ribosomes. AID 720706. hit rate 1.6% among 350,000. GFP signal change (wild-type ribosome), % (concentration not given with the values). E. coli WT GFP vs humanized-ribosome RFP mutants, fluorescence, 24 h; stronger effect = lower value; DMSO median 0, no signal -100;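 active = significant combined selectivity score with lowered wild-type GFP, culture density cut under 30%, mutant RFP and density less affected; inactive = any of these conditions unmet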
RAD52 inh – RAD52 (human) annealing inhibition. P43351. recombinant RAD52 DNA annealing, FRET fluorescence. inhibition, % at 18.7 µM. hit rate 0.46% among 360,000. AID 651710;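 active = every replicate showing at least 50% inhibition; inconclusive = mean inhibition at least 50% but not in every replicate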
RAD54 branch – blocks human RAD54 Holliday junction branch migration; Q92698; FAM/BHQ fluorescence; inhibition, % at 10.4 µM; hit rate 0.14% among 360,000;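 active = mean normalized replicate activity at least 40 and at least half of replicates scoring 40 or more; inconclusive = only one of the two criteria met; inactive = mean below 40 and under half of replicates reaching 40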;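 note: inhibitors cause a drop in the FAM fluorescence signal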
Target sequence (Q92698 whole entry, looked up): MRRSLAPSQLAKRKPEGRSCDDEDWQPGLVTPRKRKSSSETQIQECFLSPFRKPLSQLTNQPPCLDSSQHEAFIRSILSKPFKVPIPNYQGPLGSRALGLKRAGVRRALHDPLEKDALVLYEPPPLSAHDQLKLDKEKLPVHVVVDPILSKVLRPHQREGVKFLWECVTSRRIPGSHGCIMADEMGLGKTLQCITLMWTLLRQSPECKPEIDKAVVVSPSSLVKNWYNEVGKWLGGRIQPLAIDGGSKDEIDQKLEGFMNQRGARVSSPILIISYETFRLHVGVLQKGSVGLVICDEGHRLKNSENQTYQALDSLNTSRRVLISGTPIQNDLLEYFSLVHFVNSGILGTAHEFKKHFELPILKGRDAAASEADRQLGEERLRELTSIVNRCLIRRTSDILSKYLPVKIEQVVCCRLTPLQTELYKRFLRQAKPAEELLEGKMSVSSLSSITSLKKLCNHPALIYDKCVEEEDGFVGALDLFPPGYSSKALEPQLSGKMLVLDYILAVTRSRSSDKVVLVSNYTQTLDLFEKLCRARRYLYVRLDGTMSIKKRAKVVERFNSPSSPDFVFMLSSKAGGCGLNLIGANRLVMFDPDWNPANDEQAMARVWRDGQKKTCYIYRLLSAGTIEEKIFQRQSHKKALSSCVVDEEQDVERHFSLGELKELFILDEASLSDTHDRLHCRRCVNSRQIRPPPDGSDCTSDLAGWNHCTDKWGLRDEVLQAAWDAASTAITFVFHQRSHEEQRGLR
RAD52 DNA ctr – counter-screen for RAD52 inhibitors: DNA binding compounds | shares compounds with RAD52 inh | Salmon sperm DNA/acridine orange FP displacement | AC50, µM | hit rate 8% among 1,000;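 active = fitted half-maximal concentration for signal loss at or below twice the highest dose tested, in every separate run, actives reach about 64 µM in these data; inconclusive = runs disagree, or flat partial signal loss, or poor fit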
Each line names hits and unclear results; the compound was inactive in the other large screens (follow-up assays come after a bar, where shown); ! = not confirmed by another sample. In the library only some 1.9% were active in any assay of this set; here they are far more common.

CC(C)NC(=O)N(C)C[C@H]1Oc2ncc(C#CC3CCCCC3)cc2C(=O)N([C@@H](C)CO)C[C@H]1C	none (no result: PglD DTNB, Cneo AK release, RAD52 inh, RAD54 branch)
Cc1ccccc1NS(=O)(=O)c1cccc2nonc12	none
C#CCOCCOCCOCCNc1nc(N2CCN(C(=O)[C@H](CCCCN)n3cc(CN)nn3)CC2)nc(N2CCN(C(=O)[C@H](CCC(=O)O)n3cc([C@@H](N)CCCCN)nn3)CC2)n1	RAD52 inh 61 | RAD52 DNA ctr inactive
CCC(=O)Nc1ccc2c(c1)OC[C@@H](C)N(C(C)=O)C[C@@H](C)[C@@H](OC)CN(C)C2=O	none
CC(=O)N1[C@H](CO)[C@H](c2ccc(C#CC3CCCCC3)cc2)[C@H]1CNCC(C)C	none (no result: PglD DTNB, Cneo AK release, RAD54 branch)
FC(F)Oc1ccc(-c2c[n+]3c(n2-c2ccccc2)CCCCC3)cc1	none (no result: PglD DTNB, Cneo AK release, RAD54 branch)
CN1CCN(CCCN2c3ccccc3Sc3ccc(C(F)(F)F)cc32)CC1	RAD52 inh 50.5! | RAD52 DNA ctr inactive
CO[C@@H]1CN(C)C(=O)c2cc(NC(=O)Nc3cc(Cl)cc(Cl)c3)ccc2OC[C@@H](C)NC[C@@H]1C	none (no result: PglD DTNB, Cneo AK release, RAD52 inh, RAD54 branch)
COc1ccc2c3c([nH]c2c1)[C@H](CO)N(C(=O)c1cccnc1)CC31CN(Cc2cccnc2)C1	none (no result: PglD DTNB, Cneo AK release, RAD54 branch)
COc1cc(CNC(C)(C)CO)cc(Br)c1OCc1ccc(Cl)cc1Cl	RAD52 inh 55 (no result: PglD DTNB, Cneo AK release, RAD54 branch) | RAD52 DNA ctr inactive
Cc1cc(NC(=O)c2ccc(Cl)cc2)n(CCC#N)n1	none
Cc1cccn2c(=O)c3cc(C(N)=S)c(=N)n(CCCN4CCOCC4)c3nc12	RAD52 inh 86 (no result: PglD DTNB, Cneo AK release, RAD54 branch) | RAD52 DNA ctr inactive
COc1cccc(OC)c1OCC(O)CN1CCN(c2ccccc2)CC1 (stereo not given)	none (no result: rRNA inh HTS, RAD52 inh)
CSC1SCC2C(=O)N(C)C(C(C)C)C(=O)OCC(NC(=O)c3cnc4ccccc4n3)C(=O)NC(C)C(=O)N(C)C1C(=O)N(C)C(C(C)C)C(=O)OCC(NC(=O)c1cnc3ccccc3n1)C(=O)NC(C)C(=O)N2C (stereo not given)	RAD52 inh 72 (no result: PglD DTNB, Cneo AK release, RAD54 branch) | RAD52 DNA ctr inactive
CCn1c(C)csc1=NC(=O)c1ccccc1	none (no result: rRNA inh HTS, RAD52 inh)
Cc1cc(N2CCN(C)CC2)nc2ccc(NC(=S)N3CCN(c4ccc(F)cc4)CC3)cc12	none
C[C@@H]1CN([C@@H](C)CO)C(=O)c2cc(NS(=O)(=O)c3ccccc3)ccc2O[C@H]1CN(C)C	none
CC1(C)N=C(N)N=C(N)N1c1ccc(CCCCc2ccccc2)cc1	RAD52 inh 85 | RAD52 DNA ctr inactive
CN1CCN(CC(O)COc2ccc(C34CC5CC(CC(C5)C3)C4)cc2)CC1 (stereo not given)	RAD52 inh 56.5 | RAD52 DNA ctr inactive
FC(F)(F)CN1C[C@@H]2C(c3ccc(Br)cc3)[C@H](C1)N2CC(F)(F)F (stereo not given in full)	none (no result: PglD DTNB, Cneo AK release, RAD52 inh, RAD54 branch)
COc1cccc(C2=CC(=O)C(C(C)(C)C)N2C(C)(C)C)c1 (stereo not given)	RAD52 inh 79.5 | RAD52 DNA ctr inactive
O=C(Nc1ccccc1)[C@H]1[C@H](CO)[C@H]2Cn3c(cccc3=O)[C@H]2N1CC1CCOCC1	none (no result: PglD DTNB, Cneo AK release, RAD52 inh, RAD54 branch)
CCn1c(O)c(N=Nc2ccc(Cl)c(C(=O)O)c2)c2ccccc21	none
NCC(O)COCCC12CC3CC(CC(C3)C1)C2 (stereo not given)	none (no result: rRNA inh HTS, RAD52 inh)
CCC[C@@H](CN1CCC[C@H]1CN1C(N)=NC[C@H]1CC(C)C)N1C[C@@H]([C@H](C)CC)N(CCc2ccc(Cl)c(Cl)c2)C1=N	RAD52 inh 51 | RAD52 DNA ctr inactive
CCOC(=O)c1c(C)n(-c2ccc(C)cc2)c2ccc(OCC(O)CNCCCO)cc12 (stereo not given)	RAD52 inh 83 (no result: PglD DTNB, Cneo AK release, RAD54 branch) | RAD52 DNA ctr inactive
CCCOc1cccc(C(=O)NC(=S)Nc2ccc(N3CCN(C)CC3)cc2)c1	RAD52 inh 66 (no result: PglD DTNB, Cneo AK release, RAD54 branch) | RAD52 DNA ctr inactive
Cc1cc(N2CCN(C)CC2)nc2ccc(NC(=S)N3CCN(c4ccc(Cl)cc4)CC3)cc12	RAD52 inh 89.6 | RAD52 DNA ctr inactive
C[C@H](CO)N1C[C@H](C)[C@@H](CN(C)Cc2ccc(Cl)c(Cl)c2)Oc2ccc(NC(=O)Cc3ccccc3)cc2CC1=O	none
COc1cccc2nc3c(C(=O)NCCN(C)C)cccc3cc12	RAD52 inh 81 (no result: PglD DTNB, Cneo AK release, RAD54 branch) | RAD52 DNA ctr 34µM
COCCCNC(=O)c1cc(Nc2ccc(OC)cc2OC)nc2ccccc12	none
O=C(O)c1cc(-n2nnnc2SCc2ccc([N+](=O)[O-])cc2)ccc1Cl	RAD52 inh 105.0 | RAD52 DNA ctr inactive
Cc1cc(N2CCN(C)CC2)nc2ccc(NC(=S)N3CCCCC3)cc12	RAD52 inh 71.2 | RAD52 DNA ctr inactive
Cc1cc(N2CCN(C)CC2)nc2ccc(NC(=S)N3CCCCCC3)cc12	RAD52 inh 51.8 | RAD52 DNA ctr inactive
CCN(CC)CCNc1ncnc2c1sc1nc(N3CCOCC3)c3c(c12)CCCC3	RAD52 inh 66 (no result: PglD DTNB, Cneo AK release, RAD54 branch) | RAD52 DNA ctr 65µM
CC/C(=N\O)c1c(O)c2c(n(-c3ccccc3)c1=O)CCCC2	RAD52 inh 54 (no result: PglD DTNB, Cneo AK release, rRNA inh HTS, RAD54 branch) | RAD52 DNA ctr inactive
O=C1c2cccc3cccc(c23)C(=O)N1CCN1CCN(CC(O)COc2ccccc2)CC1 (stereo not given)	none (no result: rRNA inh HTS, RAD52 inh)
COc1ccc(C(=O)NCCN(C)C)c2nc3ccccc3cc12	RAD52 inh 91 (no result: PglD DTNB, Cneo AK release, RAD54 branch) | RAD52 DNA ctr 25µM
C[C@H](CO)N1C[C@H](C)[C@@H](CN(C)Cc2ccncc2)Oc2ccc(NC(=O)C3CCCCC3)cc2C1=O	none
CC[C@@H](C)[C@@H]1CN([C@@H](CN2CCC[C@H]2CN2C(N)=NC[C@H]2CC(C)C)C(C)C)C(=N)N1CCc1ccc(Cl)c(Cl)c1	RAD52 inh 50.3 | RAD52 DNA ctr inactive
CC(C(=O)c1ccc(-c2ccccc2)cc1)[n+]1cccc(NC(=O)c2ccccc2)c1 (stereo not given)	RAD52 inh 58, RAD54 branch inconclusive | RAD52 DNA ctr inactive
CN(C[C@@H]1N[C@H](CO)[C@@H]1c1ccc(-c2cccc(F)c2)cc1)S(C)(=O)=O	none
CC(C)CCNCC(O)CON=C1c2ccccc2-c2ccccc21 (stereo not given)	RAD52 inh 66 (no result: PglD DTNB, Cneo AK release, RAD54 branch) | RAD52 DNA ctr inactive
COc1ccc(S(=O)(=O)N2CCN(Cc3ccc(OCCO)cc3)CC2)cc1	none (no result: rRNA inh HTS)
C[C@@H]1C(=O)N[C@@H](c2ccc(F)cc2)CC=CC[C@H](C)Oc2ccccc2C(=O)N1C (mixture of isomers)	none (no result: PglD DTNB, Cneo AK release, RAD52 inh, RAD54 branch)
CN(C)CCNC(=O)c1cccc2nc3c(ccc4ccccc43)nc12	RAD52 inh 95 (no result: PglD DTNB, Cneo AK release, RAD54 branch) | RAD52 DNA ctr 14µM
Cc1cc(NC(=O)C2CC(c3c(F)cccc3Cl)=NO2)n(-c2ccccc2)n1 (stereo not given)	none (no result: PglD DTNB, Cneo AK release, RAD54 branch)
CCCNC(=O)[C@@H]1[C@@H](CO)[C@@H]2Cn3c(cccc3=O)[C@H]1N2Cc1cccc(Cl)c1	none
CCS(=O)(=O)CCSc1nc2ccccc2o1	none
O=C(O)c1ccc(NC(=S)NC2CCCCC2)cc1	none (no result: Cneo AK release, rRNA inh HTS, RAD52 inh)
COc1ccc2c3c(n(C)c2c1)[C@H](CO)N(CC1CC1)CC31CCN(C(=O)CN2CCOCC2)CC1	none (no result: PglD DTNB, Cneo AK release, RAD54 branch)
O=C(C[C@@H]1CC[C@H]2[C@@H](COC[C@@H](O)CN2C(=O)c2ccncc2)O1)Nc1ccc(-c2ccccc2)cc1	none

Compound activity (PubChem BioAssay)
